Active and inactive are the calls of the source. The calls are words filed in the database; no cut-off is given here.
How the values were obtained:
[1] = tested on: Protein cereblon/Epidermal growth factor receptor (Homo sapiens), P00533+Q96SW2 [UNDEFINED MUTATION]; assay: Protac activity at CRBN/EGFR exon 19 deletion mutant in human PC9 cells assessed as induction of degradation of EGFR assessed as fold change in EGFR protein expression at 0.3 uM incubated for 48 hrs by Western blot analysis relative to control (reference value: 1); assay type: cell-based; settings: PC-9
Method in brief: (§1)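 Time course in PC9 cells at a fixed 0.3 μM. Cells harvested at the indicated time points and EGFR protein quantified by western blot relative to control.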

[2] = tested on: Protein cereblon/Epidermal growth factor receptor (Homo sapiens), P00533+Q96SW2 [UNDEFINED MUTATION]; assay: Protac activity at CRBN/EGFR exon 19 deletion mutant in human PC9 cells assessed as induction of degradation of EGFR assessed as fold change in EGFR protein expression at 0.3 uM incubated for 24 hrs by Western blot analysis relative to control (reference value: 1); assay type: cell-based; settings: PC-9; method in brief: as §1
[3] = tested on: Protein cereblon/Epidermal growth factor receptor (Homo sapiens), P00533+Q96SW2 [UNDEFINED MUTATION]; assay: Protac activity at CRBN/EGFR exon 19 deletion mutant in human PC9 cells assessed as induction of degradation of EGFR assessed as fold change in EGFR protein expression at 0.3 uM incubated for 12 hrs by Western blot analysis relative to control (reference value: 1); assay type: cell-based; settings: PC-9; method in brief: as §1
[4] = tested on: Protein cereblon/Epidermal growth factor receptor (Homo sapiens), P00533+Q96SW2 [UNDEFINED MUTATION]; assay: Protac activity at CRBN/EGFR exon 19 deletion mutant in human PC9 cells assessed as induction of degradation of EGFR assessed as fold change in EGFR protein expression at 0.3 uM incubated for 3 hrs by Western blot analysis relative to control (reference value: 1); assay type: cell-based; settings: PC-9; method in brief: as §1
[5] = tested on: Protein cereblon/Epidermal growth factor receptor (Homo sapiens), P00533+Q96SW2 [UNDEFINED MUTATION]; assay: Protac activity at CRBN/EGFR exon 19 deletion mutant in human PC9 cells assessed as induction of degradation of EGFR assessed as fold change in EGFR protein expression at 0.3 uM incubated for 1 hr by Western blot analysis relative to control (reference value: 1); assay type: cell-based; settings: PC-9; method in brief: as §1
[6] = tested on: Protein cereblon/Epidermal growth factor receptor (Homo sapiens), P00533+Q96SW2 [UNDEFINED MUTATION]; assay: Protac activity at CRBN/EGFR exon 19 deletion mutant in human PC9 cells assessed as induction of degradation of EGFR at 0.3 uM incubated for 6 hrs by Western blot analysis relative to control; assay type: cell-based; settings: PC-9; method in brief: as §1
[7] = tested on: Protein cereblon/Epidermal growth factor receptor (Homo sapiens), P00533+Q96SW2 [UNDEFINED MUTATION]; assay: Protac activity at CRBN/EGFR exon 19 deletion mutant in human PC9 cells assessed as induction of degradation of EGFR by measuring fold change in EGFR protein expression at 0.1 uM incubated for 6 hrs by Western blot analysis relative to control (reference value: 1); assay type: cell-based; settings: PC-9
Method in brief: (§2)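 PC9 cells (EGFR Del19) exposed for 6 h to six concentrations from 0.1 μM to 10 μM. EGFR protein measured by western blot relative to untreated control. DC50 and Dmax derived from the concentration-response.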

[8] = tested on: Protein cereblon/Epidermal growth factor receptor (Homo sapiens), P00533+Q96SW2 [UNDEFINED MUTATION]; assay: Protac activity at CRBN/EGFR exon 19 deletion mutant in human PC9 cells assessed as induction of degradation of EGFR by measuring fold change in EGFR protein expression at 0.3 uM incubated for 6 hrs by Western blot analysis relative to control (reference value: 1); assay type: cell-based; settings: PC-9; method in brief: as §2
[9] = tested on: Protein cereblon/Epidermal growth factor receptor (Homo sapiens), P00533+Q96SW2 [UNDEFINED MUTATION]; assay: Protac activity at CRBN/EGFR exon 19 deletion mutant in human PC9 cells assessed as induction of degradation of EGFR by measuring fold change in EGFR protein expression at 1 uM incubated for 6 hrs by Western blot analysis relative to control (reference value: 1); assay type: cell-based; settings: PC-9; method in brief: as §2
[10] = tested on: Protein cereblon/Epidermal growth factor receptor (Homo sapiens), P00533+Q96SW2 [UNDEFINED MUTATION]; assay: Protac activity at CRBN/EGFR exon 19 deletion mutant in human PC9 cells assessed as induction of degradation of EGFR by measuring fold change in EGFR protein expression at 3 uM incubated for 6 hrs by Western blot analysis relative to control (reference value: 1); assay type: cell-based; settings: PC-9; method in brief: as §2
[11] = tested on: Protein cereblon/Epidermal growth factor receptor (Homo sapiens), P00533+Q96SW2 [UNDEFINED MUTATION]; assay: Protac activity at CRBN/EGFR exon 19 deletion mutant in human PC9 cells assessed as induction of degradation of EGFR by measuring fold change in EGFR protein expression at 10 uM incubated for 6 hrs by Western blot analysis relative to control (reference value: 1); assay type: cell-based; settings: PC-9; method in brief: as §2
[12] = tested on: Protein cereblon/Epidermal growth factor receptor (Homo sapiens), P00533+Q96SW2 [UNDEFINED MUTATION]; assay: (§3) Protac activity at CRBN/EGFR exon 19 deletion mutant in human PC9 cells assessed as induction of degradation of EGFR incubated for 6 hrs by Western blot analysis; assay type: cell-based; settings: PC-9; method in brief: as §2
[13] = target: Protein cereblon/Epidermal growth factor receptor (Homo sapiens, UniProt P00533+Q96SW2); assay: as §3; assay type: cell-based; settings: pc-9; method in brief: as §2
[14] = tested on: Protein cereblon/Epidermal growth factor receptor (Homo sapiens), P00533+Q96SW2 [L858R,T790M]; assay: Protac activity at CRBN/EGFR L858R/T790M mutant in human H1975 cells assessed as induction of degradation of EGFR at 10 uM incubated for 24 hrs by Western blot analysis; assay type: cell-based
Method in brief: (§4)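 PC9 (EGFR Del19) and H1975 (EGFR L858R/T790M) cells exposed to 10 μM compound for 24 h. Cell lysates analysed for EGFR protein by western blot.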

[15] = tested on: Protein cereblon/Epidermal growth factor receptor (Homo sapiens), P00533+Q96SW2 [UNDEFINED MUTATION]; assay: Protac activity at CRBN/EGFR exon 19 deletion mutant in human PC9 cells assessed as increase in degradation of EGFR at 10 uM incubated for 24 hrs by Western blot analysis; assay type: cell-based; settings: PC-9; method in brief: as §4
NCI-H1975 = assay: Antiproliferative activity against human NCI-H1975 cells harboring EGFR L858R/T790M double mutant by MTT assay; assay type: functional, cell-based
Method in brief: (§5)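 MTT proliferation read-out in human NSCLC lines: PC9 (EGFR Del19), HCC827 (EGFR Del E746-A750) and H1975 (EGFR L858R/T790M). IC50 values are in μM and reported as mean ± SD from n = 3.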

PC-9 [16] = assay: Antiproliferative activity against human PC9 cells harboring EGFRDel19 mutant by MTT assay; assay type: functional, cell-based; method in brief: as §5
HCC827 = assay: Antiproliferative activity against human HCC827 cells harboring EGFRDel19 mutant by MTT assay; assay type: functional, cell-based; method in brief: as §5
[17] = tested on: Protein cereblon/Epidermal growth factor receptor (Homo sapiens), P00533+Q96SW2 [UNDEFINED MUTATION]; assay: Protac activity at CRBN/EGFR exon 19 deletion mutant in human PC9 cells assessed as induction of degradation of EGFR at 0.3 uM pretreated with proteasome inhibitor, MG-132 for 2 hrs followed by incubation with compound for 6 hrs by Western blot analysis; assay type: cell-based; settings: PC-9
Method in brief: (§6)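 PC9 cells pretreated for 2 h with proteasome inhibitor MG-132 (10 μM) or lenalidomide (10 μM), then given 0.3 μM PROTAC for 6 h. EGFR levels read by western blot.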

[18] = tested on: Protein cereblon/Epidermal growth factor receptor (Homo sapiens), P00533+Q96SW2 [UNDEFINED MUTATION]; assay: Protac activity at CRBN/EGFR exon 19 deletion mutant in human PC9 cells assessed as induction of degradation of EGFR at 0.3 uM pretreated with proteasome inhibitor, lenalidomide for 2 hrs followed by incubation with compound for 6 hrs by Western blot analysis; assay type: cell-based; settings: PC-9; method in brief: as §6
[19] = tested on: Protein cereblon/Epidermal growth factor receptor (Homo sapiens), P00533+Q96SW2 [UNDEFINED MUTATION]; assay: Protac activity at CRBN/EGFR exon 19 deletion mutant in human PC9 cells assessed as induction of degradation of EGFR at 0.3 uM incubated for 24 hrs by DAPI-staining based immunofluorescence microscopy; assay type: cell-based; settings: PC-9
PC-9 [20] = assay: Induction of cell cycle arrest in human PC9 cells harboring EGFRDel19 mutant assessed as accumulation in G0/G1 phase at 0.5 uM incubated for 24 hrs by confocal microscopy; assay type: functional, cell-based
Method in brief: (§7)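 PC9 cells were exposed to 0.5 μM test agent for 24 h. Cell cycle distribution and apoptosis were then read on an ImageXpress Micro Confocal/Widefield high-content imaging system.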

PC-9 [21] = assay: Induction of apoptosis in human PC9 cells harboring EGFRDel19 mutant at 0.5 uM incubated for 24 hrs by confocal microscopy relative to control; assay type: functional; method in brief: as §7

Question: With C=CC(=O)Nc1cc(Nc2nccc(-c3cn(C)c4ccccc34)n2)c(OC)cc1N(C)CCN(C)CCOCCOCCOCCOCC(=O)Nc1cccc2c1CN(C1CCC(=O)NC1=O)C2=O (stereo not drawn) as the compound, how does the fold change (FC) [1] read?
Answer: The fold change (FC) was 0.57.

Question: What about the fold change (FC) [2] of the same compound?
Answer: The fold change (FC) was 0.52.

Question: And the fold change (FC) [3]?
Answer: Its fold change (FC) is 1.39.

Question: What about the fold change (FC) [4] of the same compound?
Answer: The fold change (FC) was 1.01.

Question: What about the fold change (FC) [5] of the same compound?
Answer: Its fold change (FC) is 0.96.

Question: And the Emax [6]?
Answer: The Emax was 56 to 68%.

Question: What about the fold change (FC) [7] of the same compound?
Answer: The fold change (FC) was 0.61.

Question: What about the fold change (FC) [8] of the same compound?
Answer: Its fold change (FC) is 0.32 to 0.44.

Question: What about the fold change (FC) [9] of the same compound?
Answer: The fold change (FC) was 0.82.

Question: What about the fold change (FC) [10] of the same compound?
Answer: Its fold change (FC) is 0.49.

Question: And the fold change (FC) [11]?
Answer: Its fold change (FC) is 0.39.

Question: And the Activity [12]?
Answer: The Activity was “Dose-dependent effect”.

Question: What about the DC50 [13] of the same compound?
Answer: Its DC50 is 0.161 µM.

Question: What about the Activity [14] of the same compound?
Answer: The Activity was “Active”.

Question: And the Activity [15]?
Answer: Its Activity is “Active”.

Question: And the IC50 (NCI-H1975)?
Answer: Its IC50 is 0.657 µM.

Question: What about the IC50 (PC-9 [16]) of the same compound?
Answer: The IC50 was 0.413 µM.

Question: What about the IC50 (HCC827) of the same compound?
Answer: The IC50 was 1.34 µM.

Question: And the Activity [17]?
Answer: Its Activity is “inactive”.

Question: What about the Activity [18] of the same compound?
Answer: Its Activity is “inactive”.

Question: What about the Activity [19] of the same compound?
Answer: The Activity was “Active”.

Question: And the Activity (PC-9 [20])?
Answer: Its Activity is “Active”.

Question: And the Activity (PC-9 [21])?
Answer: The Activity was 38.6%.

Question: How did the Activity [14] turn out when C=CC(=O)Nc1cc(Nc2nccc(-c3cn(C)c4ccccc34)n2)c(OC)cc1N(C)CCN(C)CCOCCOCCOCC(=O)Nc1cccc2c1CN(C1CCC(=O)NC1=O)C2=O (stereo not drawn) was run?
Answer: Its Activity is “Active”.

Question: And the Activity [15]?
Answer: The Activity was “Active”.

Question: What about the IC50 (NCI-H1975) of the same compound?
Answer: The IC50 was 1.7 µM.

Question: And the IC50 (PC-9 [16])?
Answer: The IC50 was 1.12 µM.

Question: What about the IC50 (HCC827) of the same compound?
Answer: The IC50 was 1.61 µM.

Question: Which Activity [14] does the source give for C=CC(=O)Nc1cc(Nc2nccc(-c3cn(C)c4ccccc34)n2)c(OC)cc1N(C)CCN(C)CCOCCOCC(=O)Nc1cccc2c1CN(C1CCC(=O)NC1=O)C2=O (stereo not drawn) here?
Answer: Its Activity is “Active”.

Question: And the Activity [15]?
Answer: The Activity was “Active”.

Question: And the IC50 (NCI-H1975)?
Answer: Its IC50 is 1.39 µM.

Question: What about the IC50 (PC-9 [16]) of the same compound?
Answer: The IC50 was 1.43 µM.

Question: What about the IC50 (HCC827) of the same compound?
Answer: The IC50 was 1.87 µM.
